# Tests used:
# P. aeruginosa ATCC 27853 = experiment: Disk diffusion assay; assay type: cell-based; conditions: Pa ATCC 27853, 20 μg on blank disc (Ø = 0.6 cm), 24 h
# In short: (§1)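 The test compound (20 µg) was loaded onto a blank 0.6 cm disc and placed on an agar plate inoculated with the bacterium. The plate was incubated for 24 h, and the diameter of the bacteria-free zone around the disc was measured in cm. Saline was included as a control.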
# A. baumannii ATCC 19606 [1] = experiment: Disk diffusion assay; assay type: cell-based; conditions: Ab ATCC 19606, 20 μg on blank disc (Ø = 0.6 cm), 24 h
# In short: as §1
# Ab ATCC 19606 = conditions: broth microdilution, mass basis; data with * ref [21]; cited from earlier work
# A. baumannii ATCC 19606 [2] = experiment: Time-kill study; assay type: cell-based; conditions: 4 × MIC (mass based; higher value where MIC is a range)
Substance,Diameter of Zone of Inhibition (ZOI) (P. aeruginosa ATCC 27853) [cm],Diameter of Zone of Inhibition (ZOI) (A. baumannii ATCC 19606 [1]) [cm],Minimum inhibitory concentration against Ab ATCC 19606 (MIC) (Ab ATCC 19606),Time to inhibit the growth of bacteria to levels approaching the detection limit (A. baumannii ATCC 19606 [2])
colistin,1.8,1.8,1* mg/L,–
colistin methanesulfonate [CMS],1.7,1.8,16* mg/L,around 6 h
